Where a chain is given by its changes, count along the chain named.
Key:
hTRPV4 = hTRPV4 (Homo sapiens, UniProt Q9HBA0); experiment: whole-cell patch-clamp of TRPV4 currents in HEK293 cells; type: cell-based; conditions: compound 50 μmol/L; current elicited by 100 nmol/L GSK1016790A
Outline: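 Human channel cDNAs were transiently transfected into HEK293 cells with Lipofectamine 2000. EGFP-positive cells were recorded whole-cell 18 h later at 22–24 °C with ~4.0 MΩ fire-polished pipettes. Cells were held at 0 mV with 500-ms ramps from −100 to +100 mV every 2 s. Test compound in perfusion solution was co-applied with agonist, and average current inhibition was summarised; n = 4–6.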

hTRPV3 = target: T1, hTRPV3 (Homo sapiens, UniProt Q8NET8); experiment: inside-out single-channel recordings of HEK293 cells overexpressing hTRPV3; type: biochemical; conditions: for channel open probability: compound 100 μmol/L in the presence of carvacrol 300 μmol/L, from 26.9 ± 5.5%, +80 mV, n = 4; for effect on ion permeation or single-channel conductance: single-channel level
T1 sequence (Q8NET8 1-790): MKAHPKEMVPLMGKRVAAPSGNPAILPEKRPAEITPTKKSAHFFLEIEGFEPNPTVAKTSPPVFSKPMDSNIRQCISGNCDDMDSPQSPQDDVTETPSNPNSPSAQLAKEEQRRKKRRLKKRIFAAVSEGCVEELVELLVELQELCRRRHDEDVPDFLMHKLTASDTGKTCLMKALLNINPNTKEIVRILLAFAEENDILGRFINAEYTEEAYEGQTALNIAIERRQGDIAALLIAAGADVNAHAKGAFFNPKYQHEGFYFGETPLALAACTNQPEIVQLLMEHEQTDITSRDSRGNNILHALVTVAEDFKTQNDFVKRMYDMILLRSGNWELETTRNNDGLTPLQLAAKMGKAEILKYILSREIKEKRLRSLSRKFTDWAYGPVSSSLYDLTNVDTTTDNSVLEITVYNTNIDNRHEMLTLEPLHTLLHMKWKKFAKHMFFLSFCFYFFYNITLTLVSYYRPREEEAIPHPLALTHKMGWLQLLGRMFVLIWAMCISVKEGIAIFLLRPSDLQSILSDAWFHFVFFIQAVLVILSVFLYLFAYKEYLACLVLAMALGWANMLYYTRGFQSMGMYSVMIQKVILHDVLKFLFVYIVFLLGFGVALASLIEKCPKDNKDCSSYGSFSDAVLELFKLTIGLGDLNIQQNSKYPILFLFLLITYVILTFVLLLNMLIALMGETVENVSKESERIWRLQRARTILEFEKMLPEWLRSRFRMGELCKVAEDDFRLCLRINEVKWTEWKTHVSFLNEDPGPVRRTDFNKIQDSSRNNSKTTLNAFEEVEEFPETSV
Outline: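 Inside-out patches from EGFP-identified HEK293 cells, 18 h after hTRPV3 transfection, used 6–10 MΩ pipettes. Patches were held at 0 mV, then stepped to +80 mV. Currents were sampled at 10 kHz, filtered at 2.9 kHz, at 22–24 °C. All-points histograms were Gaussian-fitted for conductance and mean open probability; n = 4.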

mTRPV3 F666A = target: T2, mTRPV3 F666A (Mus musculus, UniProt Q8K424, F666A); experiment: whole-cell patch-clamp of mTRPV3 F666A mutant in HEK293 cells; type: cell-based; conditions: compound 50 μmol/L; 2-APB; compared with WT mTRPV3
T2 sequence (Q8K424 1-791 F666A): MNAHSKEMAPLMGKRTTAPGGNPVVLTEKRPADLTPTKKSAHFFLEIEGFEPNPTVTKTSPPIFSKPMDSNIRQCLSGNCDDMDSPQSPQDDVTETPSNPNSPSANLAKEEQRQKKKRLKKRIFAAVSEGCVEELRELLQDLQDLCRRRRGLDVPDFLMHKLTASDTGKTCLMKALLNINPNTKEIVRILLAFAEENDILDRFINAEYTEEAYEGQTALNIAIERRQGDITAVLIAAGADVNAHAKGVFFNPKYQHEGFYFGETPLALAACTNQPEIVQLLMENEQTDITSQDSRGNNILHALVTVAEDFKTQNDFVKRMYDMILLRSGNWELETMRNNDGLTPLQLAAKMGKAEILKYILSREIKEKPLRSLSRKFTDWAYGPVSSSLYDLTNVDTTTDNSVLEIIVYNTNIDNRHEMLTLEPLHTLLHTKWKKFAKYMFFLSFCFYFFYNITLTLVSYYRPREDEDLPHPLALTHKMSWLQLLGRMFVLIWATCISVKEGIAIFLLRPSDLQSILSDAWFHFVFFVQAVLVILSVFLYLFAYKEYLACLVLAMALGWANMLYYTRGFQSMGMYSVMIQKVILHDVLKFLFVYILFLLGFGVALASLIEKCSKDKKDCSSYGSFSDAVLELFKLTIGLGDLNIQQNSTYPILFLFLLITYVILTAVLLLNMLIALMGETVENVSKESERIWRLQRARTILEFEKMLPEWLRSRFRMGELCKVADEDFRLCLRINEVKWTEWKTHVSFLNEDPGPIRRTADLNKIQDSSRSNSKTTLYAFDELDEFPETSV
Outline: (§1)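 Mouse Trpv3 point mutants were made by site-directed mutagenesis, sequence-verified, and transiently expressed in HEK293 cells alongside wild-type mTRPV3. Whole-cell ramp recordings (−100 to +100 mV, 500 ms, holding 0 mV) were made at 22–24 °C. Currents were activated by 2-APB, and inhibition by 50 μmol/L test compound in the presence of 2-APB was compared with wild type; n = 3–8.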

mTRPV3 V662A = target: T3, mTRPV3 V662A (Mus musculus, UniProt Q8K424, V662A); experiment: whole-cell patch-clamp of mTRPV3 V662A mutant in HEK293 cells; type: cell-based; conditions: compound 50 μmol/L; 2-APB; compared with WT mTRPV3
T3 sequence (Q8K424 1-791 V662A): T2 sequence (Q8K424 1-791 F666A) with V662A, A666F
Outline: as §1

hTRPV4, sequence (Q9HBA0 whole entry, the tested form may be a part): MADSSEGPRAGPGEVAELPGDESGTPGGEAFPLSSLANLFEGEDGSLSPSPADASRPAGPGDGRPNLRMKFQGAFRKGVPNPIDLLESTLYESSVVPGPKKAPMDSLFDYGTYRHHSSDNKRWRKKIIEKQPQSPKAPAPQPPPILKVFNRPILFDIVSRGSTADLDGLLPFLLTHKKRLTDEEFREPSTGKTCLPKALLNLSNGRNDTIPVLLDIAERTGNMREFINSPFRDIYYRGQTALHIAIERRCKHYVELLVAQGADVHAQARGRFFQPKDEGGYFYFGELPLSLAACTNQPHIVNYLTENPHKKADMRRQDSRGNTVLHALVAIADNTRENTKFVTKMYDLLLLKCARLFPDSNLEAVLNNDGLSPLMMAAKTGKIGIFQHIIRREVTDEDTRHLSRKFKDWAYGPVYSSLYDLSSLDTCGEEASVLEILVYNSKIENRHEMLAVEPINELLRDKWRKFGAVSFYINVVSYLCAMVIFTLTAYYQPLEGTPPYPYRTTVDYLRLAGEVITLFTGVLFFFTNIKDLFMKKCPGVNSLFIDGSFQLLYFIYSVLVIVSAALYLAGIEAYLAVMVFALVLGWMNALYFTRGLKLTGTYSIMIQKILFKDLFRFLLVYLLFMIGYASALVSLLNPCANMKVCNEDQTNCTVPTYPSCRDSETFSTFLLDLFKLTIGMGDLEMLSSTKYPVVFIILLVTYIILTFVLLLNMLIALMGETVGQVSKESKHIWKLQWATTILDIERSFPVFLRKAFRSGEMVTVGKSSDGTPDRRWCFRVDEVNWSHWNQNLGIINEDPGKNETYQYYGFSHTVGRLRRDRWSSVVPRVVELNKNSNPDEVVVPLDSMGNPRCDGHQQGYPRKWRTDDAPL

Row | Structure (SMILES) | inhibition of TRPV4 current (hTRPV4) | channel open probability (hTRPV3) | effect on ion permeation or single-channel conductance (hTRPV3) | effect of mutation on compound-induced inhibition of mTRPV3 currents (mTRPV3 F666A) | effect of mutation on compound-induced inhibition of mTRPV3 currents (mTRPV3 V662A)
1 | O=C(/C=C/c1ccc(O)c(O)c1)O[C@@H]1[C@H](O)C[C@@](O)(C(=O)O)C[C@H]1OC(=O)/C=C/c1ccc(O)c(O)c1 [IAB, isochlorogenic acid B] | no inhibitory effect | 3.2 ± 1.1% | no effect | markedly reduced | no obvious effect
2 | O=C(/C=C/c1ccc(O)c(O)c1)O[C@@H]1C[C@](O)(C(=O)O)C[C@@H](OC(=O)/C=C/c2ccc(O)c(O)c2)[C@H]1O [IAA, isochlorogenic acid A] | no inhibitory effect | 3.7 ± 1.2% | no effect | markedly reduced | no obvious effect

Reference: publication PMC8897028 (Acta Pharmaceutica Sinica. B, 2021)
